These results are taken from ChEMBL document CHEMBL2331476, “A novel semisynthetic flavonoid 7-O-galloyltaxifolin upregulates heme oxygenase-1 in RAW264.7 cells via MAPK/Nrf2 pathway” (J Med Chem, 2013).

In data set [1] the target is MAP kinase p38 (Homo sapiens) (UniProt O15264+Q15759+Q16539+P53778). Description: Activation of p38MAPK in mouse RAW264.7 cells assessed as phosphorylation at Thr180/Tyr182 at 5 uM after 30 mins by Western blotting analysis. Format: cell-based. The procedure, abridged: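 Serum-starved RAW264.7 cells were treated 30 min with 5 μM anisomycin in serum-free medium. Whole-cell lysate was made in Tris/NaCl/SDS/NP-40/Triton buffer with phosphatase and protease inhibitors, pH 7.4, and 35 μg/lane run on 10% SDS-PAGE. Blots were probed for p38 dually phosphorylated at Thr180/Tyr182 versus total p38, with chemiluminescent detection.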
(A western blot detects proteins with antibodies after separation by electrophoresis.)

Data set [2] concerns the target T1, Nuclear factor erythroid 2-related factor 2 (Mus musculus) (UniProt Q60795).
T1 sequence (whole entry): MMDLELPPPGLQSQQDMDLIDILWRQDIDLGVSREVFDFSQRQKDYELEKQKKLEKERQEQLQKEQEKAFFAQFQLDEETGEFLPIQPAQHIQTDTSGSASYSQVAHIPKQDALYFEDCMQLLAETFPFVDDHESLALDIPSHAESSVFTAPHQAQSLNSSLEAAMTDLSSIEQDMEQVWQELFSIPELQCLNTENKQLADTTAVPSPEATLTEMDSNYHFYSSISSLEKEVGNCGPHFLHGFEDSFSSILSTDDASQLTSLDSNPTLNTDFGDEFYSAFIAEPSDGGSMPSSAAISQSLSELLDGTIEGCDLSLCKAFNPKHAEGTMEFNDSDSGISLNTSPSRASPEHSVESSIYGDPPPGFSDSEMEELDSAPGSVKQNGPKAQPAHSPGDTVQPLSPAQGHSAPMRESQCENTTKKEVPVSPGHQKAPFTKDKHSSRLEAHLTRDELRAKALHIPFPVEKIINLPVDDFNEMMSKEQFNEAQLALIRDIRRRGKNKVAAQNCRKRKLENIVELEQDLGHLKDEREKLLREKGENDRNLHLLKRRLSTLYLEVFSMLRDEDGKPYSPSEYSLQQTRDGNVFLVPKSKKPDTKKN
As to the kind of experiment: Activation of Nrf2 in mouse RAW264.7 cells assessed as upregulation of HO1 protein expression at 50 uM after 6 hrs by Western blotting analysis. It is filed as cell-based. The procedure, abridged:
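HO-1 protein in whole-cell lysates (20 μg/lane) of serum-starved RAW264.7 cells after 6 h at 10-50 μM or 50 μM for 1-6 h in serum-free medium, 0.1% DMSO control. Chemiluminescent Western blot; HO-1 densitometry normalized to actin, mean of three experiments.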

The subject of data set [3] is RAW264.7. As to the kind of experiment: Cytotoxicity against mouse RAW264.7 cells assessed as decreased cell viability at 50 uM after 6 hrs by MTT assay. It is filed as cell-based. The note with it: raw264.7, 6 h. The method in brief: (§1)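 Serum-starved RAW264.7 cells exposed 6 h at 10 or 50 μM; 0.1% DMSO control (100% viability), 1.5% Triton X-100 positive control. Cells washed and incubated 2 h at 37 °C with 0.5 mg/mL MTT in serum-free medium. Formazan dissolved in DMSO, A540 read, viability relative to DMSO-treated cells.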
(In general: Formazan colour is commonly taken as a measure of viable cells.)

Data set [4] has as its system RAW264.7. Description: Cytotoxicity against mouse RAW264.7 cells assessed as decreased cell viability at 10 uM after 6 hrs by MTT assay. Format: cell-based. The note with it: raw264.7, 6 h. The procedure, abridged:
as §1

The target of data set [5] is T1, Nuclear factor erythroid 2-related factor 2 (Mus musculus). As to the kind of experiment: Activation of Nrf2 in mouse RAW264.7 cells assessed as upregulation of Hmox1 gene expression at 10 to 50 uM after 6 hrs by real-time PCR analysis relative to GAPDH mRNA expression. It is filed as cell-based. The procedure, abridged:
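RAW264.7 cells treated 6 h in serum-free medium, 0.1% DMSO control. Total RNA (2 μg) reverse transcribed; TaqMan qPCR for Hmox1 and Gapdh, 40 cycles. Relative expression by 2^−ΔΔCT, normalized to Gapdh; mean ± SD of three experiments.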
On the technique in general: Quantitative PCR measures a nucleic acid by following its amplification.

The target is the same in data set [6]. As to the kind of experiment: Activation of Nrf2 in mouse RAW264.7 cells assessed as upregulation of Hmox1 gene expression at 50 uM after 6 hrs by real-time PCR analysis relative to GAPDH mRNA expression. Format: cell-based. The method in brief:
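Serum-starved RAW264.7 cells were exposed for 6 h in serum-free medium against a 0.1% DMSO control. Total RNA (2 μg) was reverse-transcribed, then TaqMan qPCR run for Hmox1 and Gapdh over 40 cycles. Crossing points were taken by second-derivative maximum, and fold change calculated by the 2^−ΔΔCT method normalized to Gapdh. Mean ± SD of three experiments.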

For data set [7] the target is unchanged. As to the kind of experiment: Activation of Nrf2 in mouse RAW264.7 cells assessed as nuclear accumulation at 50 uM after 3 hrs by Western blotting analysis. It is filed as cell-based. The procedure, abridged:
(§2)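 RAW264.7 cells (passage 5−25) seeded at 1 × 10⁵ cells/cm², switched to serum-free medium after 8 h, left overnight, then treated 3 h in serum-free medium; 0.1% DMSO vehicle control. Cells were swollen in hypotonic HEPES/NP-40 buffer for the cytosolic fraction and nuclei extracted in high-salt buffer. Blots loaded 30 μg/lane, Nrf2 densitometry normalized to actin, mean of three experiments.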

The target is the same in data set [8]. Description: Activation of Nrf2 in mouse RAW264.7 cells assessed as cytosolic accumulation at 50 uM after 3 hrs by Western blotting analysis. Format: cell-based. The method in brief: as §2
Data set [9] relates to RAW264.7. Description: Drug uptake in mouse RAW264.7 cells measured per 10^6 cells at 50 uM after 6 hrs. It is filed as ADME, cell-based. The note with it: raw264.7, 6 h. The procedure, abridged: (§3)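 Cells given 50 μM for up to 6 h, then scraped, washed twice in PBS and sonicated in methanol with 5% acetic acid. Supernatant analysed by UPLC on a phenyl column (water/1% acetic acid/methanol to methanol gradient, 35 °C) with negative ESI-QqTOF MS. Contents expressed as nmol per 10⁶ cells.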

Data set [10] deals with RAW264.7. Description: Stability in mouse RAW264.7 cells assessed as gallic acid level at 50 uM after 6 hrs by HPLC/MS analysis. Format: ADME, cell-based. The conditions noted are these: raw264.7, 6 h.
Data set [11] concerns RAW264.7. As to the kind of experiment: Drug uptake in mouse RAW264.7 cells measured per 10^6 cells at 50 uM after 3 hrs. It is filed as ADME, cell-based. The note with it: raw264.7, 3 h. The method in brief: as §3
Data set [12] concerns RAW264.7. As to the kind of experiment: Drug uptake in mouse RAW264.7 cells at 50 uM after 10 mins. The conditions noted are these: raw264.7, 10 min. It is filed as ADME, cell-based. The method in brief: as §3

Activity calls are given as the source filed them. The calls are words filed in the database; no cut-off is given here.

Take `COc1ccc(C[C@H]2NC[C@H](O)[C@H]2OC(C)=O)cc1`: the outcome in data set [1] was Active.
As for `O=c1c(O[C@@H]2O[C@H](CO)[C@@H](O)[C@H](O)[C@H]2O)c(-c2ccc(O)c(O)c2)oc2cc(O)cc(O)c12` [ISOQUERCETIN], the fold change (FC) in data set [2] came out at 1. The Activity entry in data set [3] and in [4] was “Non-toxic” in each case. In addition, the result in data set [5] was inactive.
For the molecule `O=c1c(O)c(-c2ccc(O)c(O)c2)oc2cc(O)cc(O)c12` [QUERCETIN], the fold change (FC) in data set [2] came to 1.9; in [6], 4.3. For the same molecule, the result in data set [7] and in data set [8] was Active. Besides, the Activity entry in [3] and in data set [4] was “Non-toxic” each time.
Turning to `O=C(O)c1cc(O)c(O)c(O)c1` [GALLIC ACID], the fold change (FC) in [2] and in [6] was 1.5 throughout. For the same molecule, the Activity in data set [3] was 76%.
Take `O=C1c2c(O)cc(O)cc2O[C@H](c2ccc(O)c(O)c2)[C@H]1O` [(+)-TAXIFOLIN]: the fold change (FC) in [2] was 1. In addition, the Activity entry in [3] and in [4] was “Non-toxic” in each case. Besides, the result in [5] was inactive.
As for `O=C(Oc1c(-c2ccc(O)c(O)c2)oc2cc(O)cc(O)c2c1=O)c1cc(O)c(O)c(O)c1`, in data set [2], the fold change (FC) is 0.9. In addition, the Activity in data set [3] is on record as 79%. Besides, the results for the Drug uptake in [9], in data set [11] and in data set [12] were 1.8 nmol, 1.75 nmol and 85%, respectively. Further, in data set [10], the Stability result is reported as “Stable”. Moreover, the outcome in data set [5] was inactive.
Molecule `O=C(Oc1cc(O)c2c(=O)c(O)c(-c3ccc(O)c(O)c3)oc2c1)c1cc(O)c(O)c(O)c1` returned a Drug uptake in [11] of 8.08 nmol.
